Blank lines part the entries; values can stand above or below the compound they belong to.
What was measured:
Coagulation factor X = Coagulation factor X (Homo sapiens, UniProt P00742); assay: Inhibition of human factor 10a
Plasma [1] = assay: Anticoagulant potency in human plasma assessed as concentration required to double the time to clot formation by PT assay; type: functional
Procedure, shortened: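 Human normal plasma mixed with compound dilutions in DMSO (1.5 µL into 48.5 µL), preincubated 4 min at 37 °C, clotting started with thromboplastin and timed on an automatic coagulometer. Prolongation relative to DMSO; concentration doubling clotting time derived by least-squares regression; mean of duplicates.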

[2] = Basicity, pKa by titration method; type: physicochemical
physchem = conditions: buffer, pH 7.4
Plasma [3] = assay: Anticoagulant potency in mouse plasma assessed as concentration required to double the time to clot formation by PT assay; type: functional
CYP3A4 = CYP3A4 (Homo sapiens, UniProt P08684); assay: Inhibition of CYP3A4 expressed in human B-lymphoblastoid cells at 10 uM; type: ADME, cell-based
Chain of CYP3A4 (P08684 whole entry): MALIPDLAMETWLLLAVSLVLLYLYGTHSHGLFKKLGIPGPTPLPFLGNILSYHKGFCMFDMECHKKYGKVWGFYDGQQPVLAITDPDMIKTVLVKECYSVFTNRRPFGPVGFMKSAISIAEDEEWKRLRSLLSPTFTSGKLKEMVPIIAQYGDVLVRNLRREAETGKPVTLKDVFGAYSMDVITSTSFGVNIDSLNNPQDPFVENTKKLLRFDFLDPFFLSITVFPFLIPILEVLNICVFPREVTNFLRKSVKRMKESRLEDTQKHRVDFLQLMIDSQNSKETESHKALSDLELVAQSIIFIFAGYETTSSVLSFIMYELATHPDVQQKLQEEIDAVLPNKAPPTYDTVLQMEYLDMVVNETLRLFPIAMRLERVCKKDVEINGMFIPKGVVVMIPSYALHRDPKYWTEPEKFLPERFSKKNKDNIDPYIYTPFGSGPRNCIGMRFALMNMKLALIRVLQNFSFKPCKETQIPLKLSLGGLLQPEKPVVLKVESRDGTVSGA
Procedure, shortened: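 Recombinant CYP3A4 (10 nM, from CYP3A4-expressing human B-lymphoblastoid cells) incubated with 100 µM testosterone and 10 µM test compound for 30 min at 37 °C; 6β-hydroxytestosterone formation quantified by HPLC-UV.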

Prothrombin = Prothrombin (Homo sapiens, UniProt P00734); assay: Inhibition of thrombin
[4] = Inhibition of trypsin
Plasminogen = Plasminogen (Homo sapiens, UniProt P00747); assay: Inhibition of plasmin
Chain of Plasminogen (P00747 97-580 limits assumed): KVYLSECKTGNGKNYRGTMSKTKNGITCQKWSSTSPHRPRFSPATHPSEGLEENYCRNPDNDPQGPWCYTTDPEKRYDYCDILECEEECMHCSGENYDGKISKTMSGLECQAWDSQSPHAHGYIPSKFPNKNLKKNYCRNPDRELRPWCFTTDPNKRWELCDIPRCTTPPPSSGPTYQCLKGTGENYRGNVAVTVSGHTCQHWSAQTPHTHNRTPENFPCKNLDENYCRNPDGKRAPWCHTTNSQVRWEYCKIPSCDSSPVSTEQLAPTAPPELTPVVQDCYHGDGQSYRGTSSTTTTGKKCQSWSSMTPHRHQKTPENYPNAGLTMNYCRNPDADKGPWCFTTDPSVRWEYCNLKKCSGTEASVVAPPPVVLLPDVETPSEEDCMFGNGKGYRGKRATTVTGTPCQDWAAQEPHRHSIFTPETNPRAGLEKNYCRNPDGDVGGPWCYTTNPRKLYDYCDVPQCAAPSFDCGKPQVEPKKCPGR
Chain of Plasminogen (P00747 581-810 limits assumed): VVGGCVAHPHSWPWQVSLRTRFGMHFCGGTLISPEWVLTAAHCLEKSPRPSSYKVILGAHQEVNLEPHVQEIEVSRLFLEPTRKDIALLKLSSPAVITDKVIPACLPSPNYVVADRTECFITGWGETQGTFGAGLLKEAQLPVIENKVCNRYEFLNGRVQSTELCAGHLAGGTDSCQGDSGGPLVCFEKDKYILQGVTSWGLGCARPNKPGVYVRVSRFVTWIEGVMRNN

[5] = biological target: Tissue-type plasminogen activator (Homo sapiens, UniProt P00750); assay: Inhibition of tPA
Chain of Tissue-type plasminogen activator (P00750 whole entry): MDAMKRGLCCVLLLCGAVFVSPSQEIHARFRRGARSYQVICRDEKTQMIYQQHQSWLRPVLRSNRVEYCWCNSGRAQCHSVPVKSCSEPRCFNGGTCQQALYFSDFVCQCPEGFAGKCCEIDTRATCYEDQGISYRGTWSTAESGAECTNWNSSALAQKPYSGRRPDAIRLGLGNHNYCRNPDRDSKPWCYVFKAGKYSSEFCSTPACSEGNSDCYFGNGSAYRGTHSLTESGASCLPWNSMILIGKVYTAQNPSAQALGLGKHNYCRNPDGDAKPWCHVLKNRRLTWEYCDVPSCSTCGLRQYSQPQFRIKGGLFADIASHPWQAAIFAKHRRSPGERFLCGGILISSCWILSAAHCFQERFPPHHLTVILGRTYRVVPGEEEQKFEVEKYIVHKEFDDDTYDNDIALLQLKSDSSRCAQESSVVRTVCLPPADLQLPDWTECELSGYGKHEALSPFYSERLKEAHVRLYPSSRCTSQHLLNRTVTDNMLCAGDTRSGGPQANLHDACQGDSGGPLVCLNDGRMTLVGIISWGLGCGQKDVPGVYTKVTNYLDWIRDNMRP

[6] = Cmin in Sprague-Dawley rat in fed state at 0.3 mg, iv after 5 mins; type: ADME, organism-based; conditions: in vivo, read-out: Cmin
Procedure, shortened: (§1)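 Male SD rats (8 weeks old) or cynomolgus monkeys, n = 3, given 0.3 mg/kg intravenously in DMA/PEG400. Blood sampled at 5, 10, 15, 30 min and 1, 2, 4, 8, 24 h (rat tail vein, monkey femoral vein); acetonitrile-deproteinized plasma diluted in pH 3.0 ammonium formate and quantified by LC/MS/MS.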

[7] = AUC (0 to 24 hrs) in Sprague-Dawley rat in fed state at 0.3 mg, iv; type: ADME, organism-based; parameters: time < 24 hr, dose 0.3 mg, route intravenous; conditions: plasma
Procedure, shortened: (§2)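 Male SD (IGS) rats, 8 weeks old, n = 3, fasted or fed; dosed iv at 0.3 mg/kg in DMA/PEG400 or orally at 3 mg/kg as 0.5% methylcellulose suspension. Tail-vein blood drawn 5 min–24 h (iv) or 15 min–24 h (po). Plasma deproteinized with acetonitrile, diluted in 0.01 mol/L HCO₂NH₄ pH 3.0, and quantified by LC/MS/MS in positive ion mode.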

[8] = Mean residence time in Sprague-Dawley rat in fed state at 0.3 mg, iv; type: ADME, organism-based; conditions: in vivo; procedure, shortened: as §1
[9] = Volume of distribution in steady state in Sprague-Dawley rat in fed state at 0.3 mg, iv; type: ADME, organism-based; conditions: in vivo, read-out: Vdss; procedure, shortened: as §1
[10] = Total clearance in Sprague-Dawley rat in fed state at 0.3 mg, iv; type: ADME, organism-based; conditions: in vivo; procedure, shortened: as §1
[11] = Cmin in cynomolgus monkey in fed state at 0.3 mg, iv after 5 mins; type: ADME, organism-based, Macaca fascicularis; conditions: in vivo, read-out: Cmin; procedure, shortened: as §1
[12] = AUC (0 to 24 hrs) in cynomolgus monkey in fed state at 0.3 mg, iv; type: ADME, organism-based, Macaca fascicularis; parameters: dose 0.3 mg, time < 24 hr, route intravenous; conditions: plasma
Procedure, shortened: (§3)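 Male cynomolgus monkeys, n = 3, fasted or fed; single dose iv 0.3 mg/kg (DMA/PEG400) or po 3 mg/kg (0.5% methylcellulose suspension). Femoral-vein blood sampled 5 min–24 h after iv, 15 min–24 h after oral. Plasma deproteinized with acetonitrile, supernatant diluted in 0.01 mol/L HCO₂NH₄ pH 3.0, drug measured by LC/MS/MS.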

[13] = Mean residence time in cynomolgus monkey in fed state at 0.3 mg, iv; type: ADME, organism-based, Macaca fascicularis; conditions: in vivo; procedure, shortened: as §1
[14] = Volume of distribution in steady state in cynomolgus monkey in fed state at 0.3 mg, iv; type: ADME, organism-based, Macaca fascicularis; conditions: in vivo, read-out: Vdss; procedure, shortened: as §1
[15] = Total clearance in cynomolgus monkey in fed state at 0.3 mg, iv; type: ADME, organism-based, Macaca fascicularis; conditions: in vivo; procedure, shortened: as §1
[16] = Cmax in Sprague-Dawley rat in fed state at 3 mg/kg, po; type: ADME, organism-based; parameters: dose 3 mg/kg, route oral; conditions: in vivo
Procedure, shortened: (§4)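 Male animals (SD rats 8 weeks old or cynomolgus monkeys, n = 3), fasted or fed, given 3 mg/kg orally as 0.5% methylcellulose suspension. Blood at 15, 30 min and 1, 2, 4, 8, 24 h (rat tail vein, monkey femoral vein); plasma deproteinized with acetonitrile, diluted in pH 3.0 ammonium formate, analysed by LC/MS/MS in positive ion mode.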

[17] = Tmax in Sprague-Dawley rat in fed state at 3 mg/kg, po; type: ADME, organism-based; parameters: dose 3 mg/kg, route oral; conditions: in vivo; procedure, shortened: as §4
[18] = AUC (0 to 24 hrs) in Sprague-Dawley rat in fed state at 3 mg/kg, po; type: ADME, organism-based; parameters: time < 24 hr, dose 3 mg/kg, route oral; conditions: plasma; procedure, shortened: as §2
[19] = Mean residence time in Sprague-Dawley rat in fed state at 3 mg/kg, po; type: ADME, organism-based; parameters: dose 3 mg/kg, route oral; conditions: in vivo; procedure, shortened: as §4
[20] = Bioavailability in Sprague-Dawley rat in fed state at 3 mg/kg, po; type: ADME, organism-based; conditions: in vivo
Procedure, shortened: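 Male SD (IGS) rats, 8 weeks old, n = 3, fed or fasted. Dosed iv at 0.3 mg/kg in DMA/PEG400 and po at 3 mg/kg as a 0.5% methylcellulose suspension. Tail-vein blood taken at 15, 30 min and 1, 2, 4, 8, 24 h after oral dosing (iv adds 5 and 10 min). Plasma deproteinized with acetonitrile and assayed by LC/MS/MS.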

[21] = Cmax in cynomolgus monkey in fed state at 3 mg/kg, po; type: ADME, organism-based, Macaca fascicularis; parameters: dose 3 mg/kg, route oral; conditions: in vivo; procedure, shortened: as §4
[22] = Tmax in cynomolgus monkey in fed state at 3 mg/kg, po; type: ADME, organism-based, Macaca fascicularis; parameters: dose 3 mg/kg, route oral; conditions: in vivo; procedure, shortened: as §4
[23] = AUC (0 to 24 hrs) in cynomolgus monkey in fed state at 3 mg/kg, po; type: ADME, organism-based, Macaca fascicularis; parameters: time < 24 hr, dose 3 mg/kg, route oral; conditions: plasma; procedure, shortened: as §3
[24] = Mean residence time in cynomolgus monkey in fed state at 3 mg/kg, po; type: ADME, organism-based, Macaca fascicularis; parameters: dose 3 mg/kg, route oral; conditions: in vivo; procedure, shortened: as §4
[25] = Bioavailability in cynomolgus monkey in fed state at 3 mg/kg, po; type: ADME, organism-based, Macaca fascicularis; conditions: in vivo
Procedure, shortened: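 Male cynomolgus monkeys, fed, given 3 mg/kg orally as 0.5% methylcellulose suspension and 0.3 mg/kg iv in DMA/PEG400 (n = 3); femoral vein plasma sampled to 24 h, deproteinized with acetonitrile and quantified by LC/MS/MS.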

[26] = Cmax in Sprague-Dawley rat in fasted state at 3 mg/kg, po; type: ADME, organism-based; parameters: dose 3 mg/kg, route oral; conditions: in vivo; procedure, shortened: as §4
[27] = Tmax in Sprague-Dawley rat in fasted state at 3 mg/kg, po; type: ADME, organism-based; parameters: dose 3 mg/kg, route oral; conditions: in vivo; procedure, shortened: as §4
[28] = Mean residence time in Sprague-Dawley rat in fasted state at 3 mg/kg, po; type: ADME, organism-based; parameters: dose 3 mg/kg, route oral; conditions: in vivo; procedure, shortened: as §4
[29] = AUC (0 to 24 hrs) in Sprague-Dawley rat in fasted state at 3 mg/kg, po; type: ADME, organism-based; parameters: time < 24 hr, dose 3 mg/kg, route oral; conditions: plasma; procedure, shortened: as §2
[30] = Cmax in cynomolgus monkey in fasted state at 3 mg/kg, po; type: ADME, organism-based, Macaca fascicularis; parameters: dose 3 mg/kg, route oral; conditions: in vivo; procedure, shortened: as §4
[31] = Tmax in cynomolgus monkey in fasted state at 3 mg/kg, po; type: ADME, organism-based, Macaca fascicularis; parameters: dose 3 mg/kg, route oral; conditions: in vivo; procedure, shortened: as §4
[32] = Mean residence time in cynomolgus monkey in fasted state at 3 mg/kg, po; type: ADME, organism-based, Macaca fascicularis; parameters: dose 3 mg/kg, route oral; conditions: in vivo; procedure, shortened: as §4
[33] = AUC (0 to 24 hrs) in cynomolgus monkey in fasted state at 3 mg/kg, po; type: ADME, organism-based, Macaca fascicularis; parameters: time < 24 hr, dose 3 mg/kg, route oral; conditions: plasma; procedure, shortened: as §3
Rattus norvegicus [34] = assay: Effect on bleeding time in Sprague-Dawley rat at 30 mg/kg, po; type: functional
Procedure, shortened: (§5)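 Male Sprague-Dawley rats (7 weeks old) dosed orally 30 min beforehand, then anaesthetized with pentobarbital; tail transected 2-3 mm from tip, blood blotted every 30 s until bleeding stopped or 30 min elapsed; mean ± SEM, n = 6.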

Rattus norvegicus [35] = assay: Effect on bleeding time in Sprague-Dawley rat at 100 mg/kg, po; type: functional; procedure, shortened: as §5
Plasma [36] = assay: Anticoagulant activity in mouse plasma assessed as ratio of prothrombin time in drug to untreated control at 30 mg/kg, po; type: functional
Procedure, shortened: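 Male ICR mice (30-35 g), fasted >12 h, dosed orally at 30 mg/kg as suspension in 0.5% methylcellulose; vehicle controls. Citrated aortic blood drawn 1 h post-dose under pentobarbital anaesthesia, spun 1000g 10 min to platelet-poor plasma. PT on 50 µL plasma preincubated 4 min at 37 °C, started with thromboplastin; clotting time expressed relative to control group (n = 3).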

Chain of Coagulation factor X (P00742 41-179 limits assumed): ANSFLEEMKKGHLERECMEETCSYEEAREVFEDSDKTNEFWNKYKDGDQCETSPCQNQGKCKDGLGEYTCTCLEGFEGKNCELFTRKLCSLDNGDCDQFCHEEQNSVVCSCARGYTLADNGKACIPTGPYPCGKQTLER
Chain of Coagulation factor X (P00742 235-488 limits assumed): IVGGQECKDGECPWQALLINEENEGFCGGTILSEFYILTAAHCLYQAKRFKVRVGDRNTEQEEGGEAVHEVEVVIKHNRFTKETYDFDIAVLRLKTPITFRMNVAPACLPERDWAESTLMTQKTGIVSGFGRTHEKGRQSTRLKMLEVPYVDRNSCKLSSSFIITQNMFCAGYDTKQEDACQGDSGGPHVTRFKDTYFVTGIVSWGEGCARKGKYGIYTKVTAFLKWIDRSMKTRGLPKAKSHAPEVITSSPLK

Structure (SMILES): O=C(CCS(=O)(=O)c1ccc2cc(Cl)ccc2c1)N1CCC(c2cnc[nH]2)CC1
- IC50 (Coagulation factor X): 0.17 µM
- Activity (Plasma [1]): 3 µM
- pKa [2]: 6.9
- logD (physchem): 2

Structure (SMILES): Cc1ncc2n1C(=O)N(C1CCN(C(=O)CCS(=O)(=O)c3ccc4cc(Cl)ccc4c3)CC1)C2
- Activity (Plasma [1]): 1 µM
- pKa [2]: 5
- Activity (Plasma [3]): 2 µM
- inhibition at 10 µM (CYP3A4): 23%
- Ki (Prothrombin): 6.2 µM
- Ki [4]: > 60 µM
- Ki (Plasminogen): > 60 µM
- Ki [5]: > 60 µM
- concentration at 5 min [6]: 0.291 µg/mL
- AUC(0-t) at 24 h [7]: 0.245 µg·h/mL
- MRT [8]: 0.7 h
- Vd [9]: 0.888 L/kg
- clearance [10]: 1.24 L/h/kg
- concentration at 5 min [11]: 0.612 µg/mL
- AUC(0-t) at 24 h [12]: 0.565 µg·h/mL
- MRT [13]: 1 h
- Vd [14]: 0.556 L/kg
- clearance [15]: 0.541 L/h/kg
- Cmax [16]: 0.145 µg/mL
- Tmax [17]: 1.2 h
- AUC(0-t) at 24 h [18]: 0.597 µg·h/mL
- MRT [19]: 3.6 h
- bioavailability [20]: 24%
- Cmax [21]: 0.269 µg/mL
- Tmax [22]: 2.3 h
- AUC(0-t) at 24 h [23]: 2.59 µg·h/mL
- MRT [24]: 7 h
- bioavailability [25]: 46%
- Cmax [26]: 0.57 µg/mL
- Tmax [27]: 0.3 h
- MRT [28]: 1.5 h
- AUC(0-t) at 24 h [29]: 0.417 µg·h/mL
- Cmax [30]: 1.2 µg/mL
- Tmax [31]: 0.8 h
- MRT [32]: 1.6 h
- AUC(0-t) at 24 h [33]: 2.12 µg·h/mL
- Time (Rattus norvegicus [34]): 490 s
- Time (Rattus norvegicus [35]): 1040 s
- logD (physchem): 2.3

Structure (SMILES): Cc1nccn1CCCCC1CCN(C(=O)CCS(=O)(=O)c2ccc3cc(Cl)ccc3c2)CC1
- IC50 (Coagulation factor X): 0.3 µM
- Activity (Plasma [1]): >10 µM

Continued, in another order:

- IC50 (Coagulation factor X): 0.012 µM
- pKa [2]: 5.9
- logD (physchem): 2.5
Structure (SMILES): O=C(CCS(=O)(=O)c1ccc2cc(Cl)ccc2c1)N1CCC(c2cnc3ccccn23)CC1
- Activity (Plasma [1]): 2.2 µM

- IC50 (Coagulation factor X): 0.0053 µM
- pKa [2]: 5.4
- inhibition at 10 µM (CYP3A4): 62%
- logD (physchem): 2.5
Structure (SMILES): Cc1nc(C)n2c1CN(C1CCN(C(=O)CCS(=O)(=O)c3ccc4cc(Cl)ccc4c3)CC1)C2=O
- Activity (Plasma [1]): 1.2 µM
- Activity (Plasma [3]): 2.5 µM
- Ratio (Plasma [36]): 2

— ChEMBL document CHEMBL1150763, “Discovery of imidazo[1,5-c]imidazol-3-ones: weakly basic, orally active factor Xa inhibitors” (J Med Chem, 2008)
